Results: ChEMBL document CHEMBL3739344, “A novel class of negative allosteric modulators of NMDA receptor function” (Bioorg Med Chem Lett, 2015)
≈ marks a conversion by molar mass, not a printed value. Calls of active or inactive are those of the source. No cut-off for these calls is given here.

Key:
[1] = molecular target: T1, Glutamate NMDA receptor; Grin1/Grin2c (Rattus norvegicus) (UniProt P35439+Q00961); assay: Noncompetitive negative allosteric modulation of rat GluN1a/GluN2C receptor expressed in Xenopus laevis oocytes assessed as suppression of 100 uM glutamate and 300 uM glycine induced-current at 5 uM by voltage clamp recording method relative to control; assay type: cell-based
In short: (§1)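 Oocytes expressing GluN1 with GluN2A, 2B, 2C or 2D, two-electrode voltage clamp. Inhibition by 5 µM compound of currents evoked by 100 µM glutamate plus 30 µM glycine, compared with inhibition when glutamate was raised to 1000 µM or glycine to 300 µM. Mean ±SEM from 4–6 oocytes.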

[2] = molecular target: Glutamate NMDA receptor; assay: Negative allosteric modulation of NMDA receptor in rat cerebellar granule cells assessed as suppression of 100 uM glutamate and 30 uM glycine induced-current cotreated with 100 uM NMDA and 50 uM glycine by patch clamp recording method
In short: (§2)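 Primary cerebellar granule cell cultures from P6–8 rats, whole-cell patch clamp at a holding potential of −70 mV. NMDA receptor currents evoked by 100 µM NMDA plus 30 µM glycine (50 µM glycine in the example trace), with the inhibitor co-applied at various concentrations. Steady-state inhibition averaged over n = 5 cells and fitted with the Hill equation.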

[3] = molecular target: T1, Glutamate NMDA receptor; Grin1/Grin2c (Rattus norvegicus); assay: Voltage-independent negative allosteric modulation of rat GluN1a/GluN2C receptor expressed in Xenopus laevis oocytes assessed as mean reverse potential of 100 uM glutamate and 30 uM glycine induced-current at -60 to +60 mV at 3 uM by voltage clamp recording method in absence of Mg2+ (Rvb=-13+/-0.6 mV); assay type: cell-based
In short: (§3)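 GluN1/GluN2C receptors in Xenopus oocytes, two-electrode voltage clamp in Mg2+-free solution. Currents evoked by maximally effective glutamate plus glycine, without and with 3 µM inhibitor, recorded at membrane potentials from −60 to +60 mV. Reversal potential taken from the current–voltage relationship (3rd-order polynomial fit). n = 5 oocytes, mean ±SEM.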

[4] = molecular target: T2, Glutamate NMDA receptor; Grin1/Grin2b (Rattus norvegicus) (UniProt P35439+Q00960); assay: Noncompetitive negative allosteric modulation of rat GluN1a/GluN2B receptor expressed in Xenopus laevis oocytes assessed as suppression of 1000 uM glutamate and 30 uM glycine induced-current at 5 uM by voltage clamp recording method relative to control; assay type: cell-based; in short: as §1
[5] = molecular target: T3, Ionotropic glutamate receptor NMDA 1/2D (Rattus norvegicus) (UniProt P35439+Q62645); assay: Negative allosteric modulation of rat GluN1a/GluN2D receptor expressed in Xenopus laevis oocytes assessed as suppression of 100 uM glutamate and 30 uM glycine induced-current at saturating compound level by voltage clamp recording method; assay type: cell-based
In short: (§4)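 Rat GluN1-1a cRNA co-injected with GluN2A, 2B, 2C or 2D cRNA into Xenopus oocytes; expression 1–3 days at 16–19 °C. Two-electrode voltage clamp. Currents evoked by 100 µM glutamate plus 30 µM glycine, alone and then with rising inhibitor concentrations. […] 4–17 oocytes from ≥2 frogs.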

[6] = molecular target: T1, Glutamate NMDA receptor; Grin1/Grin2c (Rattus norvegicus); assay: Negative allosteric modulation of rat GluN1a/GluN2C receptor expressed in Xenopus laevis oocytes assessed as suppression of 100 uM glutamate and 30 uM glycine induced-current at -60 to +60 mV at 3 uM by voltage clamp recording method in absence of Mg2+; assay type: cell-based; in short: as §3
[7] = molecular target: Ionotropic glutamate receptor NMDA 1/2D (Rattus norvegicus, UniProt P35439+Q62645); assay: Negative allosteric modulation of rat GluN1a/GluN2D receptor expressed in Xenopus laevis oocytes assessed as suppression of 100 uM glutamate and 30 uM glycine induced-current by voltage clamp recording method; assay type: cell-based; in short: as §4
[8] = system: Primary neuron; assay: Neuroprotective activity in rat primary hippocampal neurons assessed as 100 uM NMDA and 30 uM glycine induced LDH release in media at 30 uM after 20 to 24 hrs by spectrophotometric analysis; assay type: functional, cell-based
In short: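 Primary rat hippocampal neurons kept 7–10 days in vitro at 37 °C. Challenged for 1 h with Mg2+-free medium containing 100 µM NMDA plus 30 µM glycine, with or without […], then returned to normal medium. LDH activity in the supernatant read spectrophotometrically 20–24 h later and expressed relative to vehicle-treated cells. Triplicates from 6 independent experiments.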

[9] = molecular target: T1, Glutamate NMDA receptor; Grin1/Grin2c (Rattus norvegicus); assay: Noncompetitive negative allosteric modulation of rat GluN1a/GluN2C receptor expressed in Xenopus laevis oocytes assessed as suppression of 1000 uM glutamate and 30 uM glycine induced-current at 5 uM by voltage clamp recording method relative to control; assay type: cell-based; in short: as §1
[10] = molecular target: Glutamate NMDA receptor (Rattus norvegicus) (UniProt P35439+Q00959+Q00960+Q00961+Q62645+Q8VHN2+Q9R1M7); assay: Negative allosteric modulation of NMDA receptor in rat cerebellar granule cells assessed as suppression of 100 uM glutamate and 30 uM glycine induced-current at 30 uM cotreated with 100 uM NMDA and 50 uM glycine by patch clamp recording method; in short: as §2
[11] = Solubility of compound in TEVC electrophysiological solution at 3.25 to 100 uM by nephelometric method; assay type: physicochemical
In short: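 Nephelometry measuring forward light scattering of each compound at 3.25–100 µM in TEVC recording solution. Maximum solubility taken as the intersection point of a linear segmental regression. Mean of n = 2 in quadruplicate.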

[12] = molecular target: T3, Ionotropic glutamate receptor NMDA 1/2D (Rattus norvegicus); assay: Noncompetitive negative allosteric modulation of rat GluN1a/GluN2D receptor expressed in Xenopus laevis oocytes assessed as suppression of 1000 uM glutamate and 30 uM glycine induced-current at 5 uM by voltage clamp recording method relative to control; assay type: cell-based; in short: as §1
[13] = molecular target: T2, Glutamate NMDA receptor; Grin1/Grin2b (Rattus norvegicus); assay: Noncompetitive negative allosteric modulation of rat GluN1a/GluN2B receptor expressed in Xenopus laevis oocytes assessed as suppression of 100 uM glutamate and 300 uM glycine induced-current at 5 uM by voltage clamp recording method relative to control; assay type: cell-based; in short: as §1
[14] = molecular target: Glutamate NMDA receptor; Grin1/Grin2a (Rattus norvegicus, UniProt P35439+Q00959); assay: Negative allosteric modulation of rat GluN1a/GluN2A receptor expressed in Xenopus laevis oocytes assessed as suppression of 100 uM glutamate and 30 uM glycine glycine induced-current by voltage clamp recording method; assay type: cell-based; in short: as §4
[15] = molecular target: T4, Glutamate NMDA receptor; Grin1/Grin2a (Rattus norvegicus) (UniProt P35439+Q00959); assay: Noncompetitive negative allosteric modulation of rat GluN1a/GluN2A receptor expressed in Xenopus laevis oocytes assessed as suppression of 1000 uM glutamate and 30 uM glycine induced-current at 5 uM by voltage clamp recording method relative to control; assay type: cell-based; in short: as §1
[16] = molecular target: Glutamate NMDA receptor; Grin1/Grin2b (Rattus norvegicus, UniProt P35439+Q00960); assay: Negative allosteric modulation of rat GluN1a/GluN2B receptor expressed in Xenopus laevis oocytes assessed as suppression of 100 uM glutamate and 30 uM glycine induced-current by voltage clamp recording method; assay type: cell-based; in short: as §4
[17] = molecular target: T4, Glutamate NMDA receptor; Grin1/Grin2a (Rattus norvegicus); assay: Noncompetitive negative allosteric modulation of rat GluN1a/GluN2A receptor expressed in Xenopus laevis oocytes assessed as suppression of 100 uM glutamate and 300 uM glycine induced-current at 5 uM by voltage clamp recording method relative to control; assay type: cell-based; in short: as §1
[18] = molecular target: T2, Glutamate NMDA receptor; Grin1/Grin2b (Rattus norvegicus); assay: Negative allosteric modulation of rat GluN1a/GluN2B receptor expressed in Xenopus laevis oocytes assessed as suppression of 100 uM glutamate and 30 uM glycine induced-current at saturating compound level by voltage clamp recording method; assay type: cell-based; in short: as §4
[19] = molecular target: T3, Ionotropic glutamate receptor NMDA 1/2D (Rattus norvegicus); assay: Noncompetitive negative allosteric modulation of rat GluN1a/GluN2D receptor expressed in Xenopus laevis oocytes assessed as suppression of 100 uM glutamate and 300 uM glycine induced-current at 5 uM by voltage clamp recording method relative to control; assay type: cell-based; in short: as §1
[20] = molecular target: Glutamate NMDA receptor; Grin1/Grin2c (Rattus norvegicus, UniProt P35439+Q00961); assay: Negative allosteric modulation of rat GluN1a/GluN2C receptor expressed in Xenopus laevis oocytes assessed as suppression of 100 uM glutamate and 30 uM glycine induced-current by voltage clamp recording method; assay type: cell-based; in short: as §4
[21] = molecular target: T4, Glutamate NMDA receptor; Grin1/Grin2a (Rattus norvegicus); assay: Negative allosteric modulation of rat GluN1a/GluN2A receptor expressed in Xenopus laevis oocytes assessed as suppression of 100 uM glutamate and 30 uM glycine induced-current at saturating compound level by voltage clamp recording method; assay type: cell-based; in short: as §4
[22] = molecular target: T1, Glutamate NMDA receptor; Grin1/Grin2c (Rattus norvegicus); assay: Negative allosteric modulation of rat GluN1a/GluN2C receptor expressed in Xenopus laevis oocytes assessed as suppression of 100 uM glutamate and 30 uM glycine induced-current at saturating compound level by voltage clamp recording method; assay type: cell-based; in short: as §4

For CCOC(=O)c1c(NC(=O)CC2SC(N)=NC2=O)sc2c1CCC(C)C2 (racemic), the inhibition [1] was “Active”, the IC50 [2] was 3400 nM and the Activity [3] was -11.9 mV. For the same molecule, the inhibition [4] was “Active”, the inhibition [5] was 76% and the inhibition [6] was “Active”. The IC50 [7] was 400 nM, the Activity [8] was “Active” and the inhibition [9] was “Active”. For the same molecule, the inhibition [10] was “Active”, the solubility kinetic [11] was 43 µM (≈ 17 µg/mL) and the inhibition [12] was “Active”. For the same molecule, the inhibition [13] was “Active”, the IC50 [14] was 900 nM and the inhibition [15] was “Active”. The IC50 [16] was 2200 nM, the inhibition [17] was “Active” and the inhibition [18] was 70%. The inhibition [19] was “Active”, the IC50 [20] was 700 nM and the inhibition [21] was 88%. It also gave an inhibition [22] of 80%.
